Screening results deposited in PubChem BioAssay by Johns Hopkins Ion Channel Center.
Rows were chosen to be rich in hits. Some 3.5% of all compounds tested hit in one or more screens of this group.
MrgX1 antagonist = antagonists of human MrgX1 receptor, primary screen, HEK293 cells, Fluo-4 calcium flux. Mas-related G-protein coupled receptor member X1 (Homo sapiens), Q96LB2. BAM8-22 antagonism; stronger effect = lower value. B-score at 10 µM. hit rate 1.3% among 310,000. AID 588676, 2011;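 active = calcium-response B-score plate-corrected more than 3 library SD below zero, starting fluorescence within 5 deviations, no agonist response on first addition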;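 note: peak minus trough fluorescence over baseline after final BAM8-22 challenge near maximal dose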
Target sequence (Q96LB2 whole entry, looked up): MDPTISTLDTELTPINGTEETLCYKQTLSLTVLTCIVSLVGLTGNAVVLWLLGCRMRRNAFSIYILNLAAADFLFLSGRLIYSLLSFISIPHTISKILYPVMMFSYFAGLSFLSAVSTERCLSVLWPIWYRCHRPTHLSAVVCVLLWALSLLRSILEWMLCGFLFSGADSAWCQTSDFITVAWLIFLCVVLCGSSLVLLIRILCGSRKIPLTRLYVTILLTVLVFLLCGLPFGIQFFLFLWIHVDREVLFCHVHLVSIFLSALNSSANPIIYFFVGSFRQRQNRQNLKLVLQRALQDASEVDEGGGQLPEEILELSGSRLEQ
RGS4 inh = RGS4 inhibitors, primary screen, cell-based, HEK293 M3R inducible RGS4, calcium flux; Fluo-4 calcium flux; stronger effect = higher value; triggered by carbachol at its EC20; B-score at 10 µM; hit rate 0.45% among 310,000;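 active = B-score, a plate-corrected calcium signal, over three deviations above library mean, with baseline fluorescence within five deviations of library mean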;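 note: RGS4 expression induced by doxycycline in cells with stable M3 receptor; B-score is computed from the integrated fluorescence ratio over baseline after carbachol; higher B-score means a larger calcium signal and so more RGS4 inhibition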
Target sequence (P49798 whole entry, looked up): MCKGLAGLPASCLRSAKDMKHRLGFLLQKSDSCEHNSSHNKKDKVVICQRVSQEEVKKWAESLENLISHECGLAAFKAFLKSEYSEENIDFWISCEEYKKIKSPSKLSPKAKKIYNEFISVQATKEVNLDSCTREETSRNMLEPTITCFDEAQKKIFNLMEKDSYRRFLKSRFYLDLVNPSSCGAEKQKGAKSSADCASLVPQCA
RGS4 act = RGS4 potentiators or activators, primary screen, cell-based, HEK293 M3R inducible RGS4, calcium flux; AID 463111, 2010; carbachol calcium flux Fluo4; stronger effect = lower value; hit rate 0.92% among 310,000; B-score at 10 µM;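 active = B-score of the integrated calcium signal more than 4 SD below the library mean, with starting fluorescence not abnormally high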;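 note: negative B-score means reduced calcium response which marks RGS4 activation or potentiation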
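Test system: HEK293 cells with stable M3R and inducible RGS4; also added: carbachol at ECmax as muscarinic agonist stimulus; schedule: dye loading 30 min 37 °C, buffer rest 30 min RT; technique: kinetic calcium fluorescence imaging with Fluo4-AM dye, 2 µM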
MrgX1 ag = agonists of human MrgX1 receptor, primary screen, HEK293 cells, Fluo-4 calcium flux; Mas-related G-protein coupled receptor member X1 (Homo sapiens), Q96LB2; Fluo-4 calcium fluorescence, agonist mode; stronger effect = higher value; B-score at 10 µM; hit rate 0.44% among 310,000; AID 588627, 2011;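 active = calcium response B-score plate-corrected fluorescence ratio at least 3 library SD, with starting fluorescence B-score inside 5 SD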
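System – MrgX1-expressing HEK293 cells · Incubation – cells plated overnight, dye loaded 0.5 h 37 °C, 0.5 h room temperature · Technique – kinetic Fluo-4 NW fluorescence of intracellular calcium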
MrgX1 PAM = positive allosteric modulators of MrgX1, primary screen, HEK293 cells, Fluo-4 calcium flux | FDSS; stronger effect = higher value | B-score at 10 µM | hit rate 0.63% among 310,000 | AID 588675, 2011;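 active = plate-corrected calcium response at least 3 library SD above typical, normal starting fluorescence, not activating the receptor alone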;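 note: compound read alongside a low EC10 to EC30 dose of BAM8-22 agonist; peak minus trough fluorescence over baseline measured at the second addition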
MrgX1 PAM conf = MrgX1 positive allosteric modulators, duplicate retest, confirmation, HEK293 cells, Fluo-4 calcium flux; shares compounds with MrgX1 PAM; Fluo-4 calcium fluorescence, FDSS; activation (ratio percentage), % at 10 µM; hit rate 13% among 1,200;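 active = ratio at least 3 SD above the weak peptide control, stable starting fluorescence, no direct agonism earlier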;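 note: compound followed by low BAM8-22 agonist challenge near EC20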
MrgX1 antag conf = MrgX1 receptor antagonists, duplicate retest, confirmation, HEK293 cells, Fluo-4 calcium flux; shares compounds with MrgX1 antagonist; BAM8-22 calcium flux; stronger effect = lower value; remaining BAM8-22 calcium response % of control (stronger effect = lower value), % at 10 µM; hit rate 19% among 2,300;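 active = remaining agonist calcium response no higher than 100% minus 3 SD of agonist-only control wells, with starting fluorescence near control levels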;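 note: agonist BAM8-22 given at a near maximal EC90 to ECmax level; peak minus minimum fluorescence divided by baseline after agonist addition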
HEK293 Ca flux = nonspecific calcium signal in parental HEK293, confirmation, counter-screen for MrgX1 antagonist project, parental HEK293 cells, Fluo-4 calcium flux; shares compounds with MrgX1 antagonist; Fluo-4 calcium fluorescence, FDSS; fluorescence ratio F(max-min)/F0 at 10 µM; hit rate 2% among 4,000; AID 624111, 2012;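 active = duplicate-averaged calcium fluorescence ratio at least three times the standard deviation of buffer wells, a nonspecific response in parental cells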
HEK293 Ca counter = calcium response in parental HEK293 cells, primary screen, counter-screen for MrgX1 allosteric activator project, cell-based, Fluo-4 calcium flux, duplicate; shares compounds with MrgX1 antagonist; Fluo-4 fluorescence ratio; stronger effect = higher value; AID 624114, 2012; hit rate 0.4% among 4,000; fluorescence ratio F(max-min)/F0 at 10 µM;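 active = calcium fluorescence ratio, averaged over duplicates, at least 3 SD of the buffer-well ratio, meaning a nonspecific response in receptor-free cells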;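 note: untransfected parental HEK293 lacking MrgX1 used as counterscreen for MrgX1 allosteric activators; fluorescence change taken during the second addition on a kinetic imager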
HEK293 Ca cntr2 = calcium response in parental HEK293 cells, primary screen, counter-screen for MrgX1 agonist project, cell-based, Fluo-4 calcium flux, duplicate, agonist mode. shares compounds with MrgX1 antagonist. Fluo-4 calcium fluorescence (FDSS); stronger effect = higher value. fluorescence ratio F(max-min)/F0 at 10 µM. hit rate 8.7% among 4,000. AID 624115, 2012;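 active = calcium fluorescence ratio at least three times the spread of buffer wells, meaning a non-specific response in parental cells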
Numbers without * were called inactive; i = inactive; . = no result given.

SMILES	MrgX1 antagonist	RGS4 inh	RGS4 act	MrgX1 ag	MrgX1 PAM	MrgX1 PAM conf	HEK293 Ca flux	HEK293 Ca counter	HEK293 Ca cntr2	others
N#Cc1ccc(-c2ccco2)nc1SCC(=O)c1ccc(Cl)cc1	i	i	i	i	8.4*	i	0.48*	i	i
NC(=O)c1oc2ccccc2c1NC(=O)C1CCCCC1	i	i	i	i	10*	i	i	i	i
CC(Sc1nnc(-c2ccc(Cl)cc2)n1N)C(=O)NCC1CCCO1 (configuration not stated)	i	i	i	i	i	.	.	.	.
O=C(Nc1ccnn1C1CCN(C2CCC2)CC1)c1ccccc1	i	i	i	i	i	.	.	.	.
Cc1cc(Cl)ccc1OC(C)C(=O)Nc1ccc(S(=O)(=O)Nc2cnc3ccccc3n2)cc1 (configuration not stated)	-6.7*	i	i	i	7.6*	i	i	i	i	MrgX1 antag conf=81%*
CN1CCN(c2ccc(Cl)cc2NC(=O)C2COc3ccccc3O2)CC1 (configuration not stated)	i	i	i	i	6.5*	i	i	i	i
CCCc1cc(C(N)=O)c(NC(=O)c2ccoc2C)s1	i	i	i	i	8.7*	i	i	i	i
COc1ccc(N2CCN(C(=O)COc3ccc(S(=O)(=O)N4CCOCC4)cc3C)CC2)cc1	i	i	i	i	i	.	.	.	.
CS(=O)(=O)Cc1ccc(C(=O)NC2CCCc3ccccc32)cc1 (configuration not stated)	i	i	i	i	i	.	.	.	.
O=C(NCc1cccnc1)C(=O)NCC1OCCN1S(=O)(=O)c1cc(F)ccc1F (configuration not stated)	i	i	i	i	16*	i	i	i	i
CNC(=O)Nc1cc(NC(=O)NC)cc(C(F)(F)F)c1	i	i	i	i	i	.	.	.	.
NC(=O)NS(=O)(=O)Oc1ccccc1	i	i	i	i	i	.	.	.	.
Cc1ccc(S(=O)(=O)N(C)C)cc1NC(=S)Nc1ccc2[nH]c(=O)[nH]c2c1	i	i	i	i	i	.	.	.	.
COc1ccc2nc(-c3ccc(Cl)cc3)cc(C(=O)O)c2c1	i	i	i	i	i	.	.	.	.
CC(C)Nc1nc(NC(C)(C)C)nc(Oc2ccc(=O)n(C)n2)n1	i	i	i	i	28*	i	i	i	i
Cc1ccc(N(CC(=O)Nc2ccc(Br)c(C)c2)S(=O)(=O)c2c(C)[nH]c(=O)[nH]c2=O)cc1	i	i	i	i	8.3*	i	i	i	i
O=C(Nc1ccccc1C(=O)O)c1cccc(NC(=O)c2ccc(Br)o2)c1	i	i	i	i	17*	i	i	i	i
CCC(O)c1nc2ccccc2n1CCc1ccccc1 (configuration not stated)	i	i	i	i	i	.	.	.	.
